Data on seven compounds can be found in ChEMBL document CHEMBL1806371, “Selenocyanates and diselenides: a new class of potent antileishmanial agents” (Eur J Med Chem, 2011).

The subject of series [1] is THP-1. Nature of the series: Cytotoxicity against human THP1 cells assessed as live cells in neubauer chamber after 24 hrs by trypan blue assay. It counts as cell-based. The settings on record: THP-1, 24 h.
The subject of series [2] is Leishmania infantum. The series can be described thus: Antileishmanial activity against Leishmania infantum MCAN/ES/89/IPZ229/1/89 amastigotes after 24 hrs by microscopy. Format: functional, organism-based. The settings on record: MCAN/ES/89/IPZ229/1/89, 24 h. The method, boiled down:
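Axenic L. infantum amastigotes (M199, 10% FCS, pH 5.4, 37 °C) treated in log phase at 1×10^6 parasites/mL for 24 h. Living cells counted by flow cytometry with propidium iodide exclusion, with microscopic observation by phase contrast or fluorescence. At least three independent experiments.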

Series [3] concerns Leishmania infantum. The series can be described thus: Antileishmanial activity against Leishmania infantum MCAN/ES/89/IPZ229/1/89 promastigotes assessed as growth inhibition at 25 uM after 24 hrs. It counts as functional. The method, boiled down: (§1)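 Log-phase L. infantum promastigotes (RPMI-1640, 10% FCS, 25 mM HEPES, pH 7.2, 26 °C) treated at 2×10^6 parasites/mL for 24 h. Screening used 25, 12.5 and 6.25 μM to give percent growth inhibition. Living cells measured by flow cytometry with propidium iodide exclusion. At least three independent experiments.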

In series [4] the test system is Leishmania infantum. The series can be described thus: Antileishmanial activity against Leishmania infantum MCAN/ES/89/IPZ229/1/89 amastigotes expressing GFP infected in human THP1 cells assessed as parasite infected cells after 48 hrs by flow cytometry (reference value: 35%). It counts as functional, THP-1.
The nature of series [5]: Human intestinal absorption in human. It counts as ADME, organism-based. Conditions: read-out: HIA. The gist of the method:
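Values are computed, not measured. Human intestinal absorption (%) and Caco-2 permeability (nm/s) were predicted in silico with the PreADMET program.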

A short description of series [6]: Selectivity ratio, ratio of IC50 for human Jurkat cells to IC50 for Leishmania infantum MCAN/ES/89/IPZ229/1/89 amastigotes. Conditions: read-out: Ratio IC50. Format: ADME, cell-based. The method, boiled down:
(§2)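 Selectivity index is IC50 against Jurkat or THP-1 cells divided by IC50 against L. infantum amastigotes. Host cells were treated in log phase at 4×10^5 cells/mL for 24 h at 37 °C, 5% CO2, at 0.08, 0.4, 2.0, 10.0 and 50.0 μM. Viability was measured by flow cytometry with propidium iodide exclusion.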

Series [7] concerns Leishmania infantum. The series can be described thus: Antileishmanial activity against Leishmania infantum MCAN/ES/89/IPZ229/1/89 promastigotes assessed as growth inhibition at 6.25 uM after 24 hrs. Format: functional. The gist of the method:
as §1

Series [8] concerns Leishmania infantum. The series can be described thus: Antileishmanial activity against Leishmania infantum MCAN/ES/89/IPZ229/1/89 promastigotes assessed as growth inhibition at 12.5 uM after 24 hrs. Format: functional. The gist of the method:
as §1

Series [9] can be described thus: Permeability across human Caco2 cells. Conditions: Caco-2, read-out: permeability. It counts as ADME, cell-based.
The nature of series [10]: Selectivity ratio, ratio of IC50 for human THP1 cells to IC50 for Leishmania infantum MCAN/ES/89/IPZ229/1/89 amastigotes. It counts as ADME, cell-based. The settings on record: THP-1 cells, read-out: Ratio IC50. The method, boiled down:
as §2

The test system of series [11] is Jurkat. The series can be described thus: Cytotoxicity against human Jurkat cells assessed as live cells in neubauer chamber after 24 hrs by trypan blue assay. It counts as cell-based.
The test system of series [12] is Leishmania infantum. Nature of the series: Ratio of edelfosine IC50 to compound IC50 for Leishmania infantum MCAN/ES/89/IPZ229/1/89 amastigotes. It counts as functional.
Series [13] concerns Leishmania infantum. Nature of the series: Ratio of miltefosine IC50 to compound IC50 for Leishmania infantum MCAN/ES/89/IPZ229/1/89 amastigotes. Format: functional.
Series [14] has as its system Leishmania infantum. Nature of the series: Antileishmanial activity against Leishmania infantum MCAN/ES/89/IPZ229/1/89 promastigotes after 24 hrs […]. The settings on record: MCAN/ES/89/IPZ229/1/89, 24 h. Format: functional, organism-based. The gist of the method:
as §1

For series [15], the system named is Leishmania infantum. Nature of the series: Antileishmanial activity against Leishmania infantum MCAN/ES/89/IPZ229/1/89 amastigotes expressing GFP infected in human THP1 cells assessed as parasite infected cells at 3 uM after 48 hrs by flow cytometry (reference value: 35%). Format: functional, THP-1. A general note: In flow cytometry, cells or beads pass a laser one at a time.

The test system of series [16] is THP-1. Nature of the series: Cytotoxicity against human THP1 cells infected with Leishmania infantum MCAN/ES/89/IPZ229/1/89 at 1 uM using propidium iodide staining by fluorescence contrast microscopy. Format: cell-based. Conditions: thp-1, 1 µM. The gist of the method: (§3)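 Drug was added to PMA-differentiated THP-1 cells infected with eGFP amastigotes, at 1, 3 and 15 µM, alongside a DMSO control at the highest assay concentration. Propidium iodide was added to a final 5 µg/mL, and cells were examined at once by phase contrast and fluorescence microscopy; PI stains dead cells.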

For series [17], the system named is THP-1. Nature of the series: Cytotoxicity against human THP1 cells infected with Leishmania infantum MCAN/ES/89/IPZ229/1/89 at 3 uM. Conditions: thp-1, 3 µM. Format: cell-based.
Series [18] has as its system Leishmania infantum. The series can be described thus: Antileishmanial activity against Leishmania infantum MCAN/ES/89/IPZ229/1/89 axenic amastigotes infected in human THP1 cells expressing GFP assessed as complete killing of parasite at 3 uM after 48 hrs by propidium iodide staining based flow cytometry. Format: functional, THP-1.
Series [19] has as its system THP-1. The series can be described thus: Cytotoxicity against human THP1 cells infected with Leishmania infantum MCAN/ES/89/IPZ229/1/89 at 3 uM by phase contrast microscopy. Format: cell-based. Conditions: thp-1, 3 µM. The method, boiled down: as §3
In series [20] the test system is Jurkat. The series can be described thus: Cytotoxicity against human Jurkat cells infected with Leishmania infantum MCAN/ES/89/IPZ229/1/89 at 1 uM by phase contrast microscopy. Format: cell-based.
The subject of series [21] is THP-1. Nature of the series: Cytotoxicity against human THP1 cells infected with Leishmania infantum MCAN/ES/89/IPZ229/1/89 at 1 uM by phase contrast microscopy. It counts as cell-based. Conditions: thp-1, 1 µM. The method, boiled down:
as §3

Series [22] has as its system Jurkat. Nature of the series: Cytotoxicity against human Jurkat cells infected with Leishmania infantum MCAN/ES/89/IPZ229/1/89 at 1 uM using propidium iodide staining by fluorescence contrast microscopy. It counts as cell-based.
Series [23] has as its system THP-1. Nature of the series: Cytotoxicity against human THP1 cells infected with Leishmania infantum MCAN/ES/89/IPZ229/1/89 at 3 uM using propidium iodide staining by fluorescence contrast microscopy. Format: cell-based. The settings on record: thp-1, 3 µM. The method, boiled down:
as §3

Series [24] has as its system Jurkat. Nature of the series: Cytotoxicity against human Jurkat cells infected with Leishmania infantum MCAN/ES/89/IPZ229/1/89 at 3 uM using propidium iodide staining by fluorescence contrast microscopy. Format: cell-based.
In series [25] the test system is Jurkat. The series can be described thus: Cytotoxicity against human Jurkat cells infected with Leishmania infantum MCAN/ES/89/IPZ229/1/89 at 3 uM by phase contrast microscopy. It counts as cell-based.
The test system of series [26] is Leishmania infantum. The series can be described thus: Antileishmanial activity against Leishmania infantum MCAN/ES/89/IPZ229/1/89 axenic amastigotes infected expressing GFP in human […] cells assessed as axenic parasite killing at 3 uM after 48 hrs by propidium iodide staining based flow cytometry. Format: functional.
Series [27] deals with Leishmania infantum. The series can be described thus: Antileishmanial activity against Leishmania infantum MCAN/ES/89/IPZ229/1/89 amastigotes expressing GFP infected in human THP1 cells assessed as reduction in parasite infection rate at 3 uM after 48 hrs by flow cytometry. It counts as functional, THP-1. More on the design: scale not given: the % may be the effect or the level left.

By IC50 is commonly meant the concentration that gives 50% inhibition. As for `c1ccc(C[Se][Se]Cc2ccccc2)cc1` [BISBENZYLDISELENIDE], the IC50 in the series with THP-1 [1] is 32.2 µM; with Leishmania infantum [2], 0.63 µM; with Jurkat [11] it was 26.1 µM. Also, the GI is 60.4% with Leishmania infantum [3], 33.2% in the series with Leishmania infantum [7] and 43.6% in the series on Leishmania infantum [8]. Moreover, the Activity with Leishmania infantum [4] came to 24%. Besides, the Fa in series [5] worked out at 100%. Besides, the figures for the selectivity ratio in series [6] and in series [10] were 41 and 51, respectively. In addition, the Papp in series [9] came to 5.83 ×10⁻⁶ cm/s.

Consider `O=[N+]([O-])c1ccc(C[Se][Se]Cc2ccc([N+](=O)[O-])cc2)cc1`, for which the IC50 was 18.8 µM in the series on THP-1 [1], 0.38 µM with Leishmania infantum [2] and 26.8 µM in the series on Jurkat [11]. For the same compound, the figures for the “Ratio IC50” value in the series with Leishmania infantum [12] and in the series with Leishmania infantum [13] were 2.2 and 7.5, respectively. Besides, the results for the GI with Leishmania infantum [3], with Leishmania infantum [7] and in the series on Leishmania infantum [8] were 98.7%, 81.8% and 96.3%, respectively. In addition, the Activity in the series with Leishmania infantum [4] worked out at 17%. In addition, in series [5], the Fa was found to be 98.3%. The selectivity ratio in series [6] was 71; in series [10], 77. In addition, in series [9], the Papp was found to be 2.01 ×10⁻⁶ cm/s.

As for `N#C[Se]Cc1ccccc1[N+](=O)[O-]`, the IC50 came to 3.32 µM with Leishmania infantum [14], 7.1 µM in the series with THP-1 [1], 0.34 µM in the series on Leishmania infantum [2] and 12.9 µM with Jurkat [11]. Besides, the “Ratio IC50” value stood at 2.4 in the series on Leishmania infantum [12] and 8.3 with Leishmania infantum [13]. The GI is recorded as 98.6% in the series with Leishmania infantum [3], 74% with Leishmania infantum [7] and 89.8% with Leishmania infantum [8]. Moreover, the results for the selectivity ratio in series [6] and in series [10] were 38 and 21, respectively.

Regarding `O=[N+]([O-])c1ccccc1C[Se][Se]Cc1ccccc1[N+](=O)[O-]`, the 50% inhibitory concentration (IC50) with Leishmania infantum [14] is 12.5 µM; in the series on THP-1 [1], 2.42 µM; in the series on Leishmania infantum [2], 0.29 µM; in the series with Jurkat [11], 2.62 µM. Moreover, the figures for the “Ratio IC50” value in the series with Leishmania infantum [12] and in the series on Leishmania infantum [13] were 2.8 and 9.8, respectively. The GI with Leishmania infantum [3] is 77.2%; in the series on Leishmania infantum [7] it was 50%; in the series on Leishmania infantum [8], 58.9%. In addition, the selectivity ratio in series [6] was determined as 9; in [10], 8.

As to `CCCCCCCCCCCCCCCCCCOCC(COP(=O)([O-])OCC[N+](C)(C)C)OC` (stereo not drawn) [EDELFOSINE], the IC50 in the series with Leishmania infantum [14] turned out to be 3.65 µM; in the series with THP-1 [1], 4.96 µM; with Leishmania infantum [2] it was 0.82 µM; in the series with Jurkat [11], 12.2 µM. For the same compound, in the series with Leishmania infantum [15], the Activity was 5%. For the same compound, in series [5], the Fa amounted to 98.4%. The selectivity ratio in series [6] turned out to be 15; in series [10] it was 6. Besides, the Papp in series [9] worked out at 3.94 ×10⁻⁶ cm/s.

`Nc1ccc([Se][Se]c2ccc(N)cc2)cc1`: the half-inhibitory concentration (IC50) in the series on Leishmania infantum [14] turned out to be 0.96 µM; in the series with THP-1 [1], 14 µM; in the series on Jurkat [11], 12.1 µM. The Activity result is “Non-toxic” with THP-1 [16]; “Non-toxic” with THP-1 [17]; 100% with Leishmania infantum [18]; 9% in the series on Leishmania infantum [4]; “Non-toxic” in the series with THP-1 [19]; “Non-toxic” in the series on Jurkat [20]. The Activity result in the series on THP-1 [21] is on record as “Non-toxic”; with Jurkat [22], “Non-toxic”; in the series with THP-1 [23], “Non-toxic”; in the series with Jurkat [24] it was “Non-toxic”; in the series with Jurkat [25], “Non-toxic”; with Leishmania infantum [26] it was 100%. The Activity in the series with Leishmania infantum [27] was found to be 74%. Further, the GI with Leishmania infantum [3] was determined as 98%; in the series with Leishmania infantum [7] it was 95.8%; in the series on Leishmania infantum [8], 97.6%. Also, the Fa in [5] stood at 97.6%. Besides, the figures for the selectivity ratio in series [6] and in [10] were 32 and 24, respectively. In series [9], the Papp amounted to 2.29 ×10⁻⁶ cm/s.

For `CN(C)c1ccc([Se][Se]c2ccc(N(C)C)cc2)cc1`, the figures for the IC50 in the series with THP-1 [1] and in the series on Jurkat [11] were > 25 µM and > 50 µM, respectively. The GI is 77.6% in the series with Leishmania infantum [3], 51.5% in the series on Leishmania infantum [7] and 67.7% with Leishmania infantum [8]. In the series on Leishmania infantum [4], the Activity turned out to be 23%. Besides, in series [5], the Fa worked out at 100%. Moreover, the selectivity ratio in series [6] is > 65; in [10] it was 29. In [9], the Papp stood at 5.61 ×10⁻⁶ cm/s.
